Laboratory results taken from ChEMBL document CHEMBL2396575, “Curcumin-I Knoevenagel's condensates and their Schiff's bases as anticancer agents: synthesis, pharmacological and simulation studies” (Bioorg Med Chem, 2013).

Experiments:
[1] = Hemolytic activity in rabbit RBC at 100 ug/mL after 3 hrs by colorimetric assay relative to control; assay type: ADME, cell-based, Oryctolagus cuniculus, Erythrocyte; details: rabbit red blood cells (RBC), read-out: Activity
Procedure, shortened: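 Rabbit whole blood diluted 0.1 mL in 0.9 mL PBS, incubated with test compound at 37 °C for 3 h, then centrifuged at 3800 rpm for 15 min. Supernatant mixed with Drabkin's reagent for 15 min, cyanmethemoglobin read at 540 nm against a hemoglobin standard curve. Compound absorbance at 540 nm subtracted. Saline served as negative control, distilled water as positive.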

MCF7 [2] = test: Anticancer activity against wild-type human MCF7 cells assessed as cell viability at 1 ug/mL after 24 hrs by MTT assay relative to control; assay type: functional; details: MCF7, 24 h, read-out: Activity
Procedure, shortened: (§1)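 MCF-7 cells grown in low-glucose DMEM with 10% FBS plus antibiotic/antimycotic. Seeded at 2×10^3 cells/well, incubated 24 h at 37 °C in humidified 5% CO2, then exposed to test compounds for 24 h. Cells washed with PBS, given MTT for 4 h at 37 °C, formazan dissolved in DMSO, absorbance read at 570 nm. Viability taken as the ratio of treated to blank.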

MCF7 [3] = test: Anticancer activity against wild-type human MCF7 cells assessed as cell viability at 0.001 ug/mL after 24 hrs by MTT assay relative to control; assay type: functional; details: MCF7, 24 h, read-out: Activity; procedure, shortened: as §1
MCF7 [4] = test: Anticancer activity against wild-type human MCF7 cells assessed as cell viability at 0.1 ug/mL after 24 hrs by MTT assay relative to control; assay type: functional; details: MCF7, 24 h, read-out: Activity; procedure, shortened: as §1
MCF7 [5] = test: Anticancer activity against wild-type human MCF7 cells assessed as cell viability at 0.01 ug/mL after 24 hrs by MTT assay relative to control; assay type: functional; details: MCF7, 24 h, read-out: Activity; procedure, shortened: as §1
DNA [6] = test: Binding affinity to calf thymus DNA assessed as hypochromicity by UV-vis spectroscopic analysis relative to control; assay type: nucleic-acid assay; parameters: concentration or dose not given beside the values; details: Bos taurus
Procedure, shortened: (§2)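 Ct-DNA stock in tris–HCl pH 7.2–7.3, stored at 4 °C, used within 4 days; A260/A280 ≥1.8. DNA concentration from ε260 6600 M⁻¹ cm⁻¹. Compound dissolved in methanol (2.0×10^-4 M) and titrated with DNA (0.3–2.1 ×10^-4) in tris–HCl, UV–vis spectra recorded after each addition. Kb from modified Benesi–Hildebrand (Wolfe) equation.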

DNA [7] = test: Binding affinity to calf thymus DNA by Benessi-Hilderbrand equation; assay type: nucleic-acid assay; details: Bos taurus; procedure, shortened: as §2
MCF7 [8] = test: Anticancer activity against wild-type human MCF7 cells assessed as cell viability at 0.0001 ug/mL after 24 hrs by MTT assay relative to control; assay type: functional; details: MCF7, 24 h, read-out: Activity; procedure, shortened: as §1

`COc1cc(/C=C/C(=N\NC(N)=O)C(=Cc2cn(-c3ccccc3)nc2-c2ccccc2O)C(/C=C/c2ccc(O)c(OC)c2)=N/NC(N)=O)ccc1O` gave a hemolysis at 3 h, 100 ug/mL [1] of 25%, a viability at 1 µg/mL (MCF7 [2]) of 87% and a viability at 0.001 µg/mL (MCF7 [3]) of 91%. For the same compound, the viability at 0.1 µg/mL (MCF7 [4]) was 86%, the viability at 0.01 µg/mL (MCF7 [5]) was 91% and the Activity (DNA [6]) was 10%. For the same compound, the Kb (DNA [7]) was 3 ×10⁴ /M and the viability at 0.0001 µg/mL (MCF7 [8]) was 92%.
`COc1cccc2c1C(=O)c1c(O)c3c(c(O)c1C2=O)C[C@@](O)(C(=O)CO)C[C@@H]3O[C@H]1C[C@H](N)[C@H](O)[C@H](C)O1` [DOXORUBICIN] showed a hemolysis at 3 h, 100 ug/mL [1] of 42%.
Compound `COc1cc(/C=C/C(=N\NC(N)=O)C(=Cc2cn(-c3ccccc3)nc2-c2ccc([N+](=O)[O-])cc2)C(/C=C/c2ccc(O)c(OC)c2)=N/NC(N)=O)ccc1O` has a hemolysis at 3 h, 100 ug/mL [1] of 11%, a viability at 1 µg/mL (MCF7 [2]) of 98% and a viability at 0.001 µg/mL (MCF7 [3]) of 105%. It also gave a viability at 0.1 µg/mL (MCF7 [4]) of 92%, a viability at 0.01 µg/mL (MCF7 [5]) of 95% and an Activity (DNA [6]) of 8%. For the same compound, the Kb (DNA [7]) was 2.6 ×10⁴ /M and the viability at 0.0001 µg/mL (MCF7 [8]) was 110%.
Work on `COc1cc(/C=C/C(=O)C(=Cc2cn(-c3ccccc3)nc2-c2ccc(Cl)cc2)C(=O)/C=C/c2ccc(O)c(OC)c2)ccc1O` yielded a hemolysis at 3 h, 100 ug/mL [1] of 16%, a viability at 1 µg/mL (MCF7 [2]) of 65% and a viability at 0.001 µg/mL (MCF7 [3]) of 81%. It also gave a viability at 0.1 µg/mL (MCF7 [4]) of 72%, a viability at 0.01 µg/mL (MCF7 [5]) of 75% and an Activity (DNA [6]) of 8.1%. For the same compound, the Kb (DNA [7]) was 7.8 ×10⁵ /M and the viability at 0.0001 µg/mL (MCF7 [8]) was 95%.
With `O=Cc1cn(-c2ccccc2)nc1-c1cccc([N+](=O)[O-])c1` the hemolysis at 3 h, 100 ug/mL [1] was 10%, the viability at 1 µg/mL (MCF7 [2]) was 75% and the viability at 0.001 µg/mL (MCF7 [3]) was 89%. The viability at 0.1 µg/mL (MCF7 [4]) was 86%, the viability at 0.01 µg/mL (MCF7 [5]) was 89% and the Activity (DNA [6]) was 5.2%. It also gave a Kb (DNA [7]) of 2.5 ×10³ /M and a viability at 0.0001 µg/mL (MCF7 [8]) of 89%.
Compound `O=Cc1cn(-c2ccccc2)nc1-c1ccc([N+](=O)[O-])cc1` has a hemolysis at 3 h, 100 ug/mL [1] of 7%, a viability at 1 µg/mL (MCF7 [2]) of 80% and a viability at 0.001 µg/mL (MCF7 [3]) of 97%. For the same compound, the viability at 0.1 µg/mL (MCF7 [4]) was 96%, the viability at 0.01 µg/mL (MCF7 [5]) was 86% and the Activity (DNA [6]) was 7.7%. It also gave a Kb (DNA [7]) of 1.9 ×10³ /M and a viability at 0.0001 µg/mL (MCF7 [8]) of 106%.
Compound `COc1cc(/C=C/C(=O)C(=Cc2cn(-c3ccccc3)nc2-c2ccccc2O)C(=O)/C=C/c2ccc(O)c(OC)c2)ccc1O` has a hemolysis at 3 h, 100 ug/mL [1] of 20%, a viability at 1 µg/mL (MCF7 [2]) of 88% and a viability at 0.001 µg/mL (MCF7 [3]) of 97%. For the same compound, the viability at 0.1 µg/mL (MCF7 [4]) was 91%, the viability at 0.01 µg/mL (MCF7 [5]) was 93% and the Activity (DNA [6]) was 13%. The Kb (DNA [7]) was 2.1 ×10⁴ /M and the viability at 0.0001 µg/mL (MCF7 [8]) was 100%.
In the case of `COc1cc(/C=C/C(=N\NC(N)=O)C(=Cc2cn(-c3ccccc3)nc2-c2cccc([N+](=O)[O-])c2)C(/C=C/c2ccc(O)c(OC)c2)=N/NC(N)=O)ccc1O`, the hemolysis at 3 h, 100 ug/mL [1] is reported as 16%, the viability at 1 µg/mL (MCF7 [2]) is reported as 67% and the viability at 0.001 µg/mL (MCF7 [3]) is reported as 89%. It also gave a viability at 0.1 µg/mL (MCF7 [4]) of 68%, a viability at 0.01 µg/mL (MCF7 [5]) of 86% and an Activity (DNA [6]) of 9%. The Kb (DNA [7]) was 9.1 ×10⁴ /M and the viability at 0.0001 µg/mL (MCF7 [8]) was 91%.
For `COc1cc(/C=C/C(=O)C(=Cc2cn(-c3ccccc3)nc2-c2cccc([N+](=O)[O-])c2)C(=O)/C=C/c2ccc(O)c(OC)c2)ccc1O`, the hemolysis at 3 h, 100 ug/mL [1] was 14%, the viability at 1 µg/mL (MCF7 [2]) was 70% and the viability at 0.001 µg/mL (MCF7 [3]) was 96%. The viability at 0.1 µg/mL (MCF7 [4]) was 85%, the viability at 0.01 µg/mL (MCF7 [5]) was 88% and the Activity (DNA [6]) was 29%. The Kb (DNA [7]) was 9.4 ×10⁴ /M and the viability at 0.0001 µg/mL (MCF7 [8]) was 99%.
With `COc1cc(/C=C/C(=N\NC(N)=O)C(=Cc2cn(-c3ccccc3)nc2-c2ccc(Cl)cc2)C(/C=C/c2ccc(O)c(OC)c2)=N/NC(N)=O)ccc1O` the hemolysis at 3 h, 100 ug/mL [1] was 17%, the viability at 1 µg/mL (MCF7 [2]) was 74% and the viability at 0.001 µg/mL (MCF7 [3]) was 81%. It also gave a viability at 0.1 µg/mL (MCF7 [4]) of 78%, a viability at 0.01 µg/mL (MCF7 [5]) of 81% and an Activity (DNA [6]) of 11%. The Kb (DNA [7]) was 8.1 ×10⁵ /M and the viability at 0.0001 µg/mL (MCF7 [8]) was 87%.
`O=Cc1cn(-c2ccccc2)nc1-c1ccccc1O` showed a hemolysis at 3 h, 100 ug/mL [1] of 18%, a viability at 1 µg/mL (MCF7 [2]) of 79% and a viability at 0.001 µg/mL (MCF7 [3]) of 97%. For the same compound, the viability at 0.1 µg/mL (MCF7 [4]) was 73%, the viability at 0.01 µg/mL (MCF7 [5]) was 92% and the Activity (DNA [6]) was 6.2%. It also gave a Kb (DNA [7]) of 1.4 ×10³ /M and a viability at 0.0001 µg/mL (MCF7 [8]) of 96%.
In the case of `COc1cc(/C=C/C(=O)C(=Cc2cn(-c3ccccc3)nc2-c2ccc([N+](=O)[O-])cc2)C(=O)/C=C/c2ccc(O)c(OC)c2)ccc1O`, the hemolysis at 3 h, 100 ug/mL [1] is reported as 10%, the viability at 1 µg/mL (MCF7 [2]) is reported as 90% and the viability at 0.001 µg/mL (MCF7 [3]) is reported as 98%. For the same compound, the viability at 0.1 µg/mL (MCF7 [4]) was 92%, the viability at 0.01 µg/mL (MCF7 [5]) was 95% and the Activity (DNA [6]) was 12.3%. The Kb (DNA [7]) was 1.4 ×10⁴ /M and the viability at 0.0001 µg/mL (MCF7 [8]) was 98%.
`O=Cc1cn(-c2ccccc2)nc1-c1ccc(Cl)cc1` showed a hemolysis at 3 h, 100 ug/mL [1] of 9%, a viability at 1 µg/mL (MCF7 [2]) of 59% and a viability at 0.001 µg/mL (MCF7 [3]) of 98%. For the same compound, the viability at 0.1 µg/mL (MCF7 [4]) was 90%, the viability at 0.01 µg/mL (MCF7 [5]) was 98% and the Activity (DNA [6]) was 5.6%. It also gave a Kb (DNA [7]) of 7.6 ×10⁴ /M and a viability at 0.0001 µg/mL (MCF7 [8]) of 100%.
